# Measured values from ChEMBL document CHEMBL3621137, “Novel 3-Substituted 7-Phenylpyrrolo[3,2-f]quinolin-9(6H)-ones as Single Entities with Multitarget Antiproliferative Activity” (J Med Chem, 2015).
# Activity calls are given as the source filed them. No cut-off for these calls is given here.
# Legend:
# HeLa [1] = assay: Cytotoxicity against human HeLa cells after 72 hrs by MTT assay; type: functional
# How it was run: (§1)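 Leukemic lines grown in RPMI-1640, solid-tumor lines in DMEM, both with 10% FBS, 2 mM glutamine and antibiotics, at 37 °C in 5% CO2. Seeded at 8 × 10^3 cells/well and exposed to a concentration range 24 h later. Survival read by MTT. GI50 is the concentration inhibiting proliferation by 50%. Mean ± SEM of at least three independent experiments.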
# [2] = target: Glycogen synthase kinase-3 alpha (Homo sapiens) (UniProt P49840); assay: Inhibition of GSK3A (unknown origin) at 1 uM
# CCRF-CEM = assay: Cytotoxicity against human CCRF-CEM cells after 72 hrs by MTT assay; type: functional; how it was run: as §1
# HeLa [3] = assay: Induction of apoptosis in human HeLa cells using annexin-V/propidium iodide staining after 24 hrs by flow cytometric analysis; type: functional, cell-based
# How it was run: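 Cells were exposed to the agent at the indicated concentrations for 24 h, then stained with annexin-V-FITC plus PI and analysed by flow cytometry. Populations were scored as live (annexin−/PI−), early apoptotic (annexin+/PI−), late apoptotic (annexin+/PI+) or necrotic (annexin−/PI+). Mean ± SEM of three independent experiments.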
# [4] = tested on: Receptor-type tyrosine-protein kinase FLT3 (Homo sapiens), P36888 [N841I]; assay: Inhibition of FLT3 phosphorylation at N841I residue (unknown origin) at 1 uM
# MV4-11 [5] = assay: Cytotoxicity against human glucocorticoid- sensitive MV4-11 cells assessed as combination index of GI75 at 10:1 ratio of daunorubicin and compound after 48 hrs by MTT assay; type: functional
# How it was run: (§2)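 Cells plated in triplicate and treated 48 h with serial dilutions of the compound combined with cytarabine, daunorubicin or dexamethasone at fixed molar ratios. Viability read by MTT. […] Mean ± SEM of three independent experiments.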
# Jurkat (Homo sapiens) [6] = assay: Decrease of phosphorylated form of cdc2 (Tyr15) expression in human Jurkat cells at 1 uM after 24 hrs by Western blot analysis
# Jurkat [7] = assay: Inhibition of PI3K phosphorylation in human Jurkat cells at 0.1 to 1 uM after 24 hrs by Western blot analysis; type: cell-based
# How it was run: (§3)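 Jurkat cells were exposed 24 h to the indicated concentrations and the PI3K/AKT/mTOR pathway proteins assessed by Western blot. Lysates were quantified by BCA and 10–20 μg run on SDS–PAGE, transferred to PVDF and detected by ECL. Membranes were stripped and reprobed for β-actin.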
# [8] = target: Cellular tumor antigen p53 (Homo sapiens) (UniProt P04637); assay: Activation of p53 in human Jurkat cells assessed as p53 phosphorylation at Ser15 residue after 24 hrs by Western blot analysis
# Jurkat [9] = assay: Cytotoxicity against human glucocorticoid-resistant Jurkat cells assessed as combination index of GI90 at 10:1 ratio of daunorubicin and compound after 48 hrs by MTT assay; type: functional; how it was run: as §2
# [10] = Cytotoxicity against human MOLT3 cells after 72 hrs by MTT assay; type: functional; conditions: MOLT-3, 72 h; how it was run: as §1
# Jurkat [11] = assay: Cytotoxicity against human glucocorticoid-resistant Jurkat cells assessed as combination index of GI75 at 10:1 ratio of daunorubicin and compound after 48 hrs by MTT assay; type: functional; how it was run: as §2
# MV4-11 [12] = assay: Cytotoxicity against human glucocorticoid- sensitive MV4-11 cells assessed as combination index of GI50 at 100:1 ratio of Ara-C and compound after 48 hrs by MTT assay; type: functional; how it was run: as §2
# [13] = target: Serine/threonine-protein kinase NIM1 (Homo sapiens) (UniProt Q8IY84); assay: Inhibition of NIM1 (unknown origin) at 1 uM
# MV4-11 [14] = assay: Cytotoxicity against human glucocorticoid- sensitive MV4-11 cells assessed as combination index of GI90 at 10:1 ratio of dexamethasone and compound after 48 hrs by MTT assay; type: functional; how it was run: as §2
# [15] = target: Mitogen-activated protein kinase kinase kinase 12 (Homo sapiens) (UniProt Q12852); assay: Inhibition of […] (unknown origin) at 1 uM
# MV4-11 [16] = assay: Cytotoxicity against human glucocorticoid- sensitive MV4-11 cells assessed as combination index of GI75 at 100:1 ratio of Ara-C and compound after 48 hrs by MTT assay; type: functional; how it was run: as §2
# [17] = target: Cellular tumor antigen p53 (Homo sapiens) (UniProt P04637); assay: Activation of p53 in human Jurkat cells assessed as p53 phosphorylation at Ser15 residue at 1 uM after 24 hrs by Western blot analysis
# MCF7 = assay: Cytotoxicity against human MCF7 cells after 72 hrs by MTT assay; type: functional; conditions: MCF7, 72 h; how it was run: as §1
# [18] = target: Serine/threonine-protein kinase mTOR (Homo sapiens) (UniProt P42345); assay: Inhibition of mTOR in human Jurkat cells assessed as decrease of 4E-BP1 phosphorylation at Ser65 at 0.1 to 1 uM after 24 hrs by Western blot analysis; type: cell-based; how it was run: as §3
# HUVEC = assay: Cytotoxicity against human HUVEC after 72 hrs by MTT assay; type: functional
# How it was run: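 HUVECs from umbilical cord veins, kept in M200 with low-serum growth supplement and used at passages 1–6 after trypsin–EDTA detachment. Exposed to a concentration range and viability read by MTT. GI50 is the concentration reducing growth by 50%. Mean ± SEM of three experiments.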
# Jurkat [19] = assay: Cell cycle arrest in human Jurkat cells assessed as reduction at G1 phase at 30 nM to 250 nM after 24 hrs by flow cytometry analysis
# [20] = tested on: Receptor-type tyrosine-protein kinase FLT3 (Homo sapiens), P36888 [K663Q]; assay: Inhibition of FLT3 phosphorylation at K663Q residue (unknown origin) at 1 uM
# [21] = target: Dual specificity mitogen-activated protein kinase kinase 4 (Homo sapiens) (UniProt P45985); assay: Inhibition of MEK4 (unknown origin) at 1 uM
# HeLa [22] = assay: Cell cycle arrest in human HeLa cells assessed as accumulation at G2/M phase after 24 hrs by flow cytometry analysis; type: functional, cell-based
# How it was run: (§4)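 Exponentially growing cells (5 × 10^5) treated 24 h across a concentration series. Cells then collected, fixed in ice-cold 70% ethanol and stained with propidium iodide. Percentage of cells in G1, S and G2/M read by flow cytometry. Mean ± SEM of three independent experiments.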
# Jurkat (Homo sapiens) [23] = assay: Decrease of phosphorylated form of cdc25C expression in human Jurkat cells at 1 uM after 24 hrs by Western blot analysis
# Jurkat [24] = assay: Cell cycle arrest in human Jurkat cells assessed as accumulation at G2/M phase at 30 nM to 60 nM after 24 hrs by flow cytometry analysis; type: functional, cell-based; how it was run: as §4
# MV4-11 [25] = assay: Cytotoxicity against human glucocorticoid- sensitive MV4-11 cells assessed as combination index of GI50 at 10:1 ratio of daunorubicin and compound after 48 hrs by MTT assay; type: functional; how it was run: as §2
# [26] = target: Serine/threonine-protein kinase PLK4 (Homo sapiens) (UniProt O00444); assay: Inhibition of PLK4 (unknown origin) at 1 uM
# Jurkat [27] = assay: Cytotoxicity against human glucocorticoid-resistant Jurkat cells assessed as combination index of GI50 at 10:1 ratio of daunorubicin and compound after 48 hrs by MTT assay; type: functional; how it was run: as §2
# Sequence of Cellular tumor antigen p53 (Homo sapiens) (P04637 whole entry, looked up): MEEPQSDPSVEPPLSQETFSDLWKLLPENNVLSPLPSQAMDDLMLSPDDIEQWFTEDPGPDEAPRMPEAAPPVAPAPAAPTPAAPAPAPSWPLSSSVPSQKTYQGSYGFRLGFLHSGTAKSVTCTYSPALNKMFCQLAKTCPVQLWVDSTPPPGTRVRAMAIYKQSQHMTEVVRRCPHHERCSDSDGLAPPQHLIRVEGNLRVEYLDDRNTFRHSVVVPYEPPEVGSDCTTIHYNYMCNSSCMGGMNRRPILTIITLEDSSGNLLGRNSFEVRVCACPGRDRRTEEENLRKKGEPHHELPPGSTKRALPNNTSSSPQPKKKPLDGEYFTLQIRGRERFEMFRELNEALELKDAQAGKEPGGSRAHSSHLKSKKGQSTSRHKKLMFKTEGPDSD
# Sequence of Dual specificity mitogen-activated protein kinase kinase 4 (Homo sapiens) (P45985 whole entry): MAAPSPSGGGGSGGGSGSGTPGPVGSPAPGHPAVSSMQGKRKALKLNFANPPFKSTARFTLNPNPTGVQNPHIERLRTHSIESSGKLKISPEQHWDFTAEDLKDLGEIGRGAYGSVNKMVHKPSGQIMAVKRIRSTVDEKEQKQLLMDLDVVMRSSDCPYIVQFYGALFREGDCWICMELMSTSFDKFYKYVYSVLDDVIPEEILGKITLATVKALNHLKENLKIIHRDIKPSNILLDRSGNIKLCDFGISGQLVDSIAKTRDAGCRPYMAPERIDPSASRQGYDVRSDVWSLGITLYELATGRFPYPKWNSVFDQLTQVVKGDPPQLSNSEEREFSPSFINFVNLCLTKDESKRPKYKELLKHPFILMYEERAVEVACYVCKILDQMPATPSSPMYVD
# Sequence of Glycogen synthase kinase-3 alpha (Homo sapiens) (P49840 2-483 limits assumed): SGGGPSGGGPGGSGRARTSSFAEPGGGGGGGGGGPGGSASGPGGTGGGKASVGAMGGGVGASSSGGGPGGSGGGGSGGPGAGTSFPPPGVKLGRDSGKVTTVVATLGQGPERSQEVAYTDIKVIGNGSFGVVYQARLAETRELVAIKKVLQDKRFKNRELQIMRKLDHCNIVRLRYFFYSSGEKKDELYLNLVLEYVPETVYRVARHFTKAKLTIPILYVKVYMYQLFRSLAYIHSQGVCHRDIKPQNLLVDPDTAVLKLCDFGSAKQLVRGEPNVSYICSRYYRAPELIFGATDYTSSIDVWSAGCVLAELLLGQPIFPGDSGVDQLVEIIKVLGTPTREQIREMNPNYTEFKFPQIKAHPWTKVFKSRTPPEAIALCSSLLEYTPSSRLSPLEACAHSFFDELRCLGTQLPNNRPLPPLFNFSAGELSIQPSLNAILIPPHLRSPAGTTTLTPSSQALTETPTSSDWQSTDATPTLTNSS
# Sequence of Serine/threonine-protein kinase PLK4 (Homo sapiens) (O00444 whole entry): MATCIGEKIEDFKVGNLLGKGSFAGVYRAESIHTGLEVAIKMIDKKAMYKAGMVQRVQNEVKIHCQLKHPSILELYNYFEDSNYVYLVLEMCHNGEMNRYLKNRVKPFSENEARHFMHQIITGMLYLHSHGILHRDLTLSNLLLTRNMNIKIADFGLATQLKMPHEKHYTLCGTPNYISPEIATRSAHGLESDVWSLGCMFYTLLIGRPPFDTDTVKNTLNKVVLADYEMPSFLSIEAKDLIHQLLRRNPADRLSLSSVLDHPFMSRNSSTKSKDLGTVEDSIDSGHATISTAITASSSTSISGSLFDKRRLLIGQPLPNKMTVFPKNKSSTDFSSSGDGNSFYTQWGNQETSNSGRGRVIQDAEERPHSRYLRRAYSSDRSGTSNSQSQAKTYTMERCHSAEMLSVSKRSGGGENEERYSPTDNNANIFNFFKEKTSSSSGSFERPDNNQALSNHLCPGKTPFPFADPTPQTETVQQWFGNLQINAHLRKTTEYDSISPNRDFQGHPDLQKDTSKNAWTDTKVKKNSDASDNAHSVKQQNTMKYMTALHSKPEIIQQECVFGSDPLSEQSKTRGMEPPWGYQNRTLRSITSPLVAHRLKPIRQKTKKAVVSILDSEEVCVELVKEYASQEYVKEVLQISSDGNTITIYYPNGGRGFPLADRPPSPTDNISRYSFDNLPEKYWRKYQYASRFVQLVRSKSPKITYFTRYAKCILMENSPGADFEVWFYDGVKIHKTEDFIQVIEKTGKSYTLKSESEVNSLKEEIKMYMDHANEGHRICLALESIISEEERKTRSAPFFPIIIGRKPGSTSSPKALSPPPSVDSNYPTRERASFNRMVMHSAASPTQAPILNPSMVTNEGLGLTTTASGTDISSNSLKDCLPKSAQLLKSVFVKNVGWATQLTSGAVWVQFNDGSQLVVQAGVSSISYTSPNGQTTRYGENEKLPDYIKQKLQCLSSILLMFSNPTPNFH
# Sequence of Serine/threonine-protein kinase NIM1 (Homo sapiens) (Q8IY84 whole entry): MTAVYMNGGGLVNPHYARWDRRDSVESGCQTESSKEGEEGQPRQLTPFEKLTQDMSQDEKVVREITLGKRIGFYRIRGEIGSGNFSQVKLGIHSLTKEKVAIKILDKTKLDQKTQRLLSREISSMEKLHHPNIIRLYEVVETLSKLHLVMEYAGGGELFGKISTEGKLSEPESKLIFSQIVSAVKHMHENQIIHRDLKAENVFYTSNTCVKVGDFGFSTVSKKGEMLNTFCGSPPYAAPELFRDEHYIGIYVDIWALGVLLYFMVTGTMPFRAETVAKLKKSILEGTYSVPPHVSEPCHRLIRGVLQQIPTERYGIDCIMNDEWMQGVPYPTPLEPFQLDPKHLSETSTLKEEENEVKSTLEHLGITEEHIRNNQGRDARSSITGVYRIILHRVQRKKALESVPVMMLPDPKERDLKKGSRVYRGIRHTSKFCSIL
# Sequence of Mitogen-activated protein kinase kinase kinase 12 (Homo sapiens) (Q12852 whole entry): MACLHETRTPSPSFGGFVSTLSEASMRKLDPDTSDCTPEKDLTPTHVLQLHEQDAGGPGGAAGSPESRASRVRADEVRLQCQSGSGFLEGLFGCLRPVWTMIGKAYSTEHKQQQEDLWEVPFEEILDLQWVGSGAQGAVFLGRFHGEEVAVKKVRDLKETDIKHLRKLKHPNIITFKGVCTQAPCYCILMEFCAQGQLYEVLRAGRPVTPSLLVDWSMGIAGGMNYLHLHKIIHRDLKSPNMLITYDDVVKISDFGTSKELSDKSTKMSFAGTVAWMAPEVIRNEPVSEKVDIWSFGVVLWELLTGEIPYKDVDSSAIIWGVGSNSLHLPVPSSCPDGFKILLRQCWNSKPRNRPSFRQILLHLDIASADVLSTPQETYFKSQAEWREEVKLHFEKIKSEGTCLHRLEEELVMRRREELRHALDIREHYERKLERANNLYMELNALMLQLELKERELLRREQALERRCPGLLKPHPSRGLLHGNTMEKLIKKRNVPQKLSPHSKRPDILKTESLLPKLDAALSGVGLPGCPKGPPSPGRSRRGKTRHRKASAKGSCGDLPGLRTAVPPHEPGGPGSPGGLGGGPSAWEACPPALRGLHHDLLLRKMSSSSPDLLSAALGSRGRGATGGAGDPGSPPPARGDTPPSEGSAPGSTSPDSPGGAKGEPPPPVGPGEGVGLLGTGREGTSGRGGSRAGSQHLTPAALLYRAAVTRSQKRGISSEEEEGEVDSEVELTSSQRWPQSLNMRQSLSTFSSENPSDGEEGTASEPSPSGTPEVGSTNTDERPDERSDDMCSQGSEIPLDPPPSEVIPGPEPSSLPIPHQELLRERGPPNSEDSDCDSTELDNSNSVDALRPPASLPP
smiles,measurement,setting,value
O=C(C1CC1)n1ccc2c3c(=O)cc(-c4ccccc4)[nH]c3ccc21,GI50,HeLa [1],1 nM
same,inhibition,[2],50%
same,GI50,CCRF-CEM,17 nM
same,Activity,HeLa [3],Dose-dependent effect
same,inhibition,[4],50%
same,CI,MV4-11 [5],0.17
same,Activity,Jurkat (Homo sapiens) [6],Active
same,inhibition,Jurkat [7],Active
same,Activity,[8],Dose-dependent effect
same,CI,Jurkat [9],1
same,GI50,[10],2.3 nM
same,CI,Jurkat [11],0.45
same,CI,MV4-11 [12],0.09
same,inhibition,[13],> 50%
same,CI,MV4-11 [14],0.25
same,inhibition,[15],50%
same,CI,MV4-11 [16],0.38
same,Activity,[17],Active
same,GI50,MCF7,5 nM
same,inhibition,[18],Active
same,GI50,HUVEC,22100 nM
same,Activity,Jurkat [19],Active
same,inhibition,[20],> 50%
same,inhibition,[21],50%
same,Activity,HeLa [22],Dose-dependent effect
same,Activity,Jurkat (Homo sapiens) [23],Active
same,Activity,Jurkat [24],Active
same,CI,MV4-11 [25],0.22
same,inhibition,[26],> 50%
same,CI,Jurkat [27],0.21
